This passage reports Drug metabolism, Drug uptake and Activity results from ChEMBL document CHEMBL4270555, “Synthesis and biological evaluation of magnolol derivatives as melatonergic receptor agonists with potential use in depression” (Eur J Med Chem, 2018).

A short description of series [1]: Drug metabolism in Sprague-Dawley rat plasma assessed as (2S,3R,4S,5S,6R)-2-(5,5'-diallyl-2'-methoxybiphenyl-2-yloxy)-6-(hydroxymethyl)tetrahydro-2H-pyran-3,4,5-triol formation at 100 mg/kg, po by UPLC-IT-TOF-MS analysis. The class given is ADME, organism-based. Particulars: in vivo. The method, boiled down:
(§1)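 Rats (n = 6) housed in metabolic cages received 100.0 mg/kg orally; controls received 0.5% CMC-Na. Plasma, urine and faeces were collected and analyzed by LC-IT-TOF-MS on a C18 column at 30 °C. Gradient 5–100% acetonitrile with 0.05% formic acid over 18 min at 0.2 mL/min; positive and negative ion MS/MS.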

The nature of series [2]: Drug metabolism in Sprague-Dawley rat plasma assessed as 5'-(1-hydroxyallyl)-5-(1-hydroxypropyl)-2'-((2S,3R,4S,5S,6R)-3,4,5-trihydroxy-6-(hydroxymethyl)tetrahydro-2H-pyran-2-yloxy)biphenyl-2-yl hydrogen sulfate formation at 100 mg/kg, po by UPLC-IT-TOF-MS analysis. The class given is ADME, organism-based. The settings on record: in vivo. The method, boiled down: as §1
The nature of series [3]: Drug level in Sprague-Dawley rat urine at 100 mg/kg, po by UPLC-IT-TOF-MS analysis. The class given is ADME, organism-based. Particulars: in vivo. The method, boiled down:
as §1

A short description of series [4]: Drug metabolism in Sprague-Dawley rat plasma assessed as 5,5'-diallyl-2'-((2S,3R,4S,5S,6R)-3,4,5-trihydroxy-6-(hydroxymethyl)tetrahydro-2H-pyran-2-yloxy)biphenyl-2-yl hydrogen sulfate formation at 100 mg/kg, po by UPLC-IT-TOF-MS analysis. The class given is ADME, organism-based. The settings on record: in vivo. The method, boiled down: (§2)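 Male/unspecified SD rats (n = 6) housed individually in metabolic cages, dosed orally at 100.0 mg/kg; controls given 0.5% CMC-Na orally. Plasma, urine and faeces collected. LC-IT-TOF-MS on C18 column at 30 °C, formic acid (0.05%) water/acetonitrile gradient 5–100% B over 18 min, 0.2 mL/min; positive and negative ion modes with automatic MS/MS.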

Series [5] can be described thus: Drug metabolism in Sprague-Dawley rat urine assessed as (2S,3R,4S,5S,6R)-2-(5'-allyl-2'-hydroxy-5-(1-hydroxyallyl)biphenyl-2-yloxy)-6-(hydroxymethyl)tetrahydro-2H-pyran-3,4,5-triol formation at 100 mg/kg, po by UPLC-IT-TOF-MS analysis. The class given is ADME, organism-based. Particulars: in vivo. The method, boiled down: as §2
A short description of series [6]: Drug metabolism in Sprague-Dawley rat plasma assessed as 5,5'-diallylbiphenyl-2,2'-diol formation at 100 mg/kg, po by UPLC-IT-TOF-MS analysis. The class given is ADME, organism-based. Particulars: in vivo. The method, boiled down:
as §2

Series [7] in a line: Drug metabolism in Sprague-Dawley rat urine assessed as 1-(5'-allyl-2'-hydroxy-6-((2S,3R,4S,5S,6R)-3,4,5-trihydroxy-6-(hydroxymethyl)tetrahydro-2H-pyran-2-yloxy)biphenyl-3-yl)prop-2-en-1-one formation at 100 mg/kg, po by UPLC-IT-TOF-MS analysis. The class given is ADME, organism-based. Particulars: in vivo. The method, boiled down:
as §2

Series [8] in a line: Drug metabolism in Sprague-Dawley rat plasma assessed as 5'-acryloyl-2'-hydroxy-5-propionylbiphenyl-2-yl hydrogen sulfate formation at 100 mg/kg, po by UPLC-IT-TOF-MS analysis. The class given is ADME, organism-based. The settings on record: in vivo. The method, boiled down:
as §2

The nature of series [9]: Drug metabolism in Sprague-Dawley rat feces assessed as (2S,3S,4S,5R,6S)-6-(5,5'-diallyl-2'-methoxybiphenyl-2-yloxy)-3,4,5-trihydroxytetrahydro-2H-pyran-2-carboxylic acid formation at 100 mg/kg, po by UPLC-IT-TOF-MS analysis. The class given is ADME, organism-based. Particulars: in vivo. An outline of the steps: as §1
Series [10] is described as follows: Drug metabolism in Sprague-Dawley rat urine assessed as 5'-(1-hydroxyallyl)-5-(1-hydroxypropyl)-2'-((2S,3R,4S,5S,6R)-3,4,5-trihydroxy-6-(hydroxymethyl)tetrahydro-2H-pyran-2-yloxy)biphenyl-2-yl hydrogen sulfate formation at 100 mg/kg, po by UPLC-IT-TOF-MS analysis. The class given is ADME, organism-based. The settings on record: in vivo. An outline of the steps: as §2

The nature of series [11]: Drug metabolism in Sprague-Dawley rat feces assessed as (2S,3R,4S,5S,6R)-2-(5,5'-diallyl-2'-methoxybiphenyl-2-yloxy)-6-(hydroxymethyl)tetrahydro-2H-pyran-3,4,5-triol formation at 100 mg/kg, po by UPLC-IT-TOF-MS analysis. Particulars: in vivo. The class given is ADME, organism-based. An outline of the steps: as §1
The nature of series [12]: Drug metabolism in Sprague-Dawley rat feces assessed as (2S,3S,4S,5R,6S)-3,4,5-trihydroxy-6-(5-(1-hydroxyallyl)-5'-(1-hydroxypropyl)-2'-((2S,3R,4S,5S,6R)-3,4,5-trihydroxy-6-(hydroxymethyl)tetrahydro-2H-pyran-2-yloxy)biphenyl-2-yloxy)tetrahydro-2H-pyran-2-carboxylic acid formation at 100 mg/kg, po by UPLC-IT-TOF-MS analysis. The class given is ADME, organism-based. Particulars: in vivo. An outline of the steps: as §1

A short description of series [13]: Drug metabolism in Sprague-Dawley rat feces assessed as 5,5'-diallylbiphenyl-2,2'-diol formation at 100 mg/kg, po by UPLC-IT-TOF-MS analysis. The class given is ADME, organism-based. Particulars: in vivo. An outline of the steps: as §1
Series [14] relates to Mus musculus. Nature of the series: Increase in 5-hydroxyindole-3-acetic acid level in Kunming mouse hypothalamus at 40 mg/kg, po treated for 7 days by HPLC-ECD analysis. The class given is functional, organism-based. An outline of the steps:
(§3)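 Male Kunming mice (18–20 g) given vehicle or 40 mg/kg for 7 days, then killed by cervical dislocation. Frontal cortex, hippocampus, striatum, hypothalamus and thalamus dissected on ice, homogenized in ice-cold 0.2 M perchloric acid with 0.1 mM EDTA, centrifuged 15,000 rpm, 20 min, 4 °C. Supernatant analysed by HPLC-ECD at +0.50 V; phosphate/octanesulfonate mobile phase pH 3.0 with 12% methanol. Levels in ng/g, mean ± SEM.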

Series [15] can be described thus: Drug metabolism in Sprague-Dawley rat feces assessed as (2S,3R,4S,5S,6R)-2-(5'-allyl-2'-hydroxy-5-(1-hydroxyallyl)biphenyl-2-yloxy)-6-(hydroxymethyl)tetrahydro-2H-pyran-3,4,5-triol formation at 100 mg/kg, po by UPLC-IT-TOF-MS analysis. Particulars: in vivo. The class given is ADME, organism-based. The method, boiled down: as §1
Another series concerns Rattus norvegicus. Nature of the series: Toxicity in Sprague-Dawley rat assessed as irritation at 2000 mg/kg, po measured over 4 hrs. The class given is organism-based. Particulars: in vivo. The method, boiled down:
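Acute oral toxicity run per OECD 425 in adult SD rats (180–220 g). Six animals per group: vehicle control (0.5% CMC-Na, oral), male rats and female rats each dosed orally at 2000 mg/kg. Animals were watched continuously for the first 4 h for behavior, breathing, cutaneous signs (irritation, ulceration, caustic injury, skin rashes), sensory nervous and gastrointestinal effects. Later checks were hourly for 24 h, then every 6 h for 48 h.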

The nature of series [16]: Drug metabolism in Sprague-Dawley rat feces assessed as 2'-hydroxy-5'-(1-hydroxyallyl)-5-propylbiphenyl-2-yl hydrogen sulfate formation at 100 mg/kg, po by UPLC-IT-TOF-MS analysis. The class given is ADME, organism-based. The settings on record: in vivo. An outline of the steps:
as §1

In series [17] the test system is Mus musculus. Nature of the series: Increase in 3,4-dihydroxyphenylacetic acid level in Kunming mouse hypothalamus at 40 mg/kg, po treated for 7 days by HPLC-ECD analysis. The class given is functional, organism-based. The method, boiled down: as §3
Series [18] is described as follows: Drug level in Sprague-Dawley rat plasma at 100 mg/kg, po by UPLC-IT-TOF-MS analysis. The class given is ADME, organism-based. The settings on record: in vivo. An outline of the steps:
as §1

For series [19], the system named is Mus musculus. Nature of the series: Increase in norepinephrine level in Kunming mouse frontal cortex at 40 mg/kg, po treated for 7 days by HPLC-ECD analysis. The class given is functional, organism-based. The method, boiled down: as §3
The nature of series [20]: Drug metabolism in Sprague-Dawley rat feces assessed as 5-allyl-5'-(1-hydroxyallyl)-2'-((2S,3R,4S,5S,6R)-3,4,5-trihydroxy-6-(hydroxymethyl)tetrahydro-2H-pyran-2-yloxy)biphenyl-2-yl hydrogen sulfate formation at 100 mg/kg, po by UPLC-IT-TOF-MS analysis. The class given is ADME, organism-based. The settings on record: in vivo. The method, boiled down:
as §1

Calls of active or inactive are those of the source. The rule behind the calls is not given here.

Consider `C=CCc1ccc(O)c(-c2cc(CC=C)ccc2O[C@@H]2O[C@H](CO)[C@@H](O)[C@H](O)[C@H]2O)c1`, for which the Drug metabolism entry is “Metabolite_Detected” in series [1]; “Metabolite_Notdetected” in series [2]; “Metabolite_Notdetected” in series [4]; “Metabolite_Detected” in series [5]; “Metabolite_Notdetected” in series [6]; “Metabolite_Detected” in series [7]. The Drug metabolism result in series [8] was “Metabolite_Notdetected”; in series [9], “Metabolite_Notdetected”; in [10], “Metabolite_Detected”; in series [11], “Metabolite_Detected”; in [12] it was “Metabolite_Detected”; in [13], “Metabolite_Detected”. The Drug metabolism entry in [15] is given as “Metabolite_Notdetected”; in [16] it was “Metabolite_Detected”; in series [20] it was “Metabolite_Detected”. For the same compound, the Drug uptake entry is “Not Active” in series [3] and “Active” in series [18]. Further, the outcome with Mus musculus [14], with Mus musculus [17] and in the series on Mus musculus [19] was Active. In addition, the Activity entry in the series on Rattus norvegicus is listed as “Non-Toxic”.
